Results taken from ChEMBL document CHEMBL2062435, “Synthesis and in vitro antibacterial activity of gemifloxacin derivatives containing a substituted benzyloxime moiety” (2012).
In brackets after ≈: the same amount, converted by molar mass.

Tests used:
Assay type in all cases: functional
Enterococcus faecium [1] = experiment: Antimicrobial activity against Enterococcus faecium 10-9 after 18-24 hrs by two-fold serial dilution method
Method in brief: (§1)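 Agar-medium twofold serial dilution against Gram-positive and Gram-negative strains; MIC taken as the lowest compound concentration giving complete inhibition of bacterial growth after incubation at 35 °C for 18-24 h.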

Escherichia coli [2] = experiment: Antimicrobial activity against Escherichia coli 10-2 after 18-24 hrs by two-fold serial dilution method; method in brief: as §1
Pseudomonas aeruginosa [3] = experiment: Antimicrobial activity against Pseudomonas aeruginosa 10-12 after 18-24 hrs by two-fold serial dilution method; method in brief: as §1
Pseudomonas aeruginosa [4] = experiment: Antimicrobial activity against extended spectrum beta-lactamases-producing Pseudomonas aeruginosa 10-15 after 18-24 hrs by two-fold serial dilution method; method in brief: as §1
Enterococcus faecalis [5] = experiment: Antimicrobial activity against Enterococcus faecalis 10-6 after 18-24 hrs by two-fold serial dilution method; method in brief: as §1
Enterococcus faecalis [6] = experiment: Antimicrobial activity against Enterococcus faecalis 10-5 after 18-24 hrs by two-fold serial dilution method; method in brief: as §1
Klebsiella pneumoniae [7] = experiment: Antimicrobial activity against extended spectrum beta-lactamases-producing Klebsiella pneumoniae 10-1 after 18-24 hrs by two-fold serial dilution method; method in brief: as §1
[8] = test system: Staphylococcus epidermidis; experiment: Antimicrobial activity against extended spectrum beta-lactamases-producing methicillin-sensitive Staphylococcus epidermidis 10-13 after 18-24 hrs by two-fold serial dilution method; method in brief: as §1
Pseudomonas aeruginosa [9] = experiment: Antimicrobial activity against extended spectrum beta-lactamases-producing Pseudomonas aeruginosa 10-20 after 18-24 hrs by two-fold serial dilution method; method in brief: as §1
Enterococcus faecium [10] = experiment: Antimicrobial activity against Enterococcus faecium 10-5 after 18-24 hrs by two-fold serial dilution method; method in brief: as §1
Klebsiella pneumoniae [11] = experiment: Antimicrobial activity against extended spectrum beta-lactamases-producing Klebsiella pneumoniae 10-3 after 18-24 hrs by two-fold serial dilution method; method in brief: as §1
[12] = test system: Staphylococcus epidermidis; experiment: Antimicrobial activity against extended spectrum beta-lactamases-producing methicillin-resistant Staphylococcus epidermidis 10-13 after 18-24 hrs by two-fold serial dilution method
Method in brief: (§2)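 Agar twofold serial dilution MIC against clinical isolates. MIC was taken as the lowest concentration giving complete inhibition of bacterial growth after incubation at 35 °C for 18-24 h.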

Streptococcus pneumoniae [13] = experiment: Antimicrobial activity against extended spectrum beta-lactamases-producing Streptococcus pneumoniae 10-4 after 18-24 hrs by two-fold serial dilution method; method in brief: as §1
Klebsiella pneumoniae [14] = experiment: Antimicrobial activity against extended spectrum beta-lactamases-producing Klebsiella pneumoniae 10-2 after 18-24 hrs by two-fold serial dilution method; method in brief: as §1
Staphylococcus aureus [15] = experiment: Antimicrobial activity against extended spectrum beta-lactamases-producing methicillin-resistant Staphylococcus aureus 10-15 after 18-24 hrs by two-fold serial dilution method; method in brief: as §2
Escherichia coli [16] = experiment: Antimicrobial activity against extended spectrum beta-lactamases-producing Escherichia coli 10-3 after 18-24 hrs by two-fold serial dilution method; method in brief: as §1
Escherichia coli [17] = experiment: Antimicrobial activity against Escherichia coli ATCC 25922 after 18-24 hrs by two-fold serial dilution method; method in brief: as §1
Klebsiella pneumoniae [18] = experiment: Antimicrobial activity against Klebsiella pneumoniae 10-4 after 18-24 hrs by two-fold serial dilution method; method in brief: as §1
Enterococcus faecalis [19] = experiment: Antimicrobial activity against Enterococcus faecalis 10-7 after 18-24 hrs by two-fold serial dilution method; method in brief: as §1
[20] = test system: Staphylococcus epidermidis; experiment: Antimicrobial activity against extended spectrum beta-lactamases-producing methicillin-sensitive Staphylococcus epidermidis 10-15 after 18-24 hrs by two-fold serial dilution method; method in brief: as §1
Staphylococcus aureus [21] = experiment: Antimicrobial activity against methicillin-resistant Staphylococcus aureus clinical isolate after 18-24 hrs by two-fold serial dilution method; method in brief: as §2
[22] = test system: Staphylococcus epidermidis; experiment: Antimicrobial activity against extended spectrum beta-lactamases-producing methicillin-sensitive Staphylococcus epidermidis 10-11 after 18-24 hrs by two-fold serial dilution method; method in brief: as §1
Staphylococcus aureus [23] = experiment: Antimicrobial activity against extended spectrum beta-lactamases-producing methicillin-resistant Staphylococcus aureus 10-11 after 18-24 hrs by two-fold serial dilution method; method in brief: as §2
Staphylococcus aureus [24] = experiment: Antimicrobial activity against extended spectrum beta-lactamases-producing methicillin-sensitive Staphylococcus aureus 10-13 after 18-24 hrs by two-fold serial dilution method; method in brief: as §1
Streptococcus pneumoniae [25] = experiment: Antimicrobial activity against extended spectrum beta-lactamases-producing Streptococcus pneumoniae 10-1 after 18-24 hrs by two-fold serial dilution method; method in brief: as §1
Pseudomonas aeruginosa [26] = experiment: Antimicrobial activity against extended spectrum beta-lactamases-producing Pseudomonas aeruginosa 10-5 after 18-24 hrs by two-fold serial dilution method; method in brief: as §1
Klebsiella pneumoniae [27] = experiment: Antimicrobial activity against Klebsiella pneumoniae 10-3 after 18-24 hrs by two-fold serial dilution method; method in brief: as §1
Escherichia coli [28] = experiment: Antimicrobial activity against Escherichia coli 10-1 after 18-24 hrs by two-fold serial dilution method; method in brief: as §1
Escherichia coli [29] = experiment: Antimicrobial activity against Escherichia coli 10-3 after 18-24 hrs by two-fold serial dilution method; method in brief: as §1
Staphylococcus aureus [30] = experiment: Antimicrobial activity against Staphylococcus aureus ATCC […] after 18-24 hrs by two-fold serial dilution method; method in brief: as §1
Escherichia coli [31] = experiment: Antimicrobial activity against extended spectrum beta-lactamases-producing Escherichia coli 10-2 after 18-24 hrs by two-fold serial dilution method; method in brief: as §1
[32] = test system: Staphylococcus epidermidis; experiment: Antimicrobial activity against extended spectrum beta-lactamases-producing methicillin-resistant Staphylococcus epidermidis 10-10 after 18-24 hrs by two-fold serial dilution method; method in brief: as §2
Staphylococcus aureus [33] = experiment: Antimicrobial activity against extended spectrum beta-lactamases-producing methicillin-sensitive Staphylococcus aureus 10-14 after 18-24 hrs by two-fold serial dilution method; method in brief: as §1
Escherichia coli [34] = experiment: Antimicrobial activity against extended spectrum beta-lactamases-producing Escherichia coli 10-4 after 18-24 hrs by two-fold serial dilution method; method in brief: as §1
Klebsiella pneumoniae [35] = experiment: Antimicrobial activity against Klebsiella pneumoniae 10-2 after 18-24 hrs by two-fold serial dilution method; method in brief: as §1
Pseudomonas aeruginosa [36] = experiment: Antimicrobial activity against extended spectrum beta-lactamases-producing Pseudomonas aeruginosa 10-9 after 18-24 hrs by two-fold serial dilution method; method in brief: as §1
Pseudomonas aeruginosa [37] = experiment: Antimicrobial activity against extended spectrum beta-lactamases-producing Pseudomonas aeruginosa 10-18 after 18-24 hrs by two-fold serial dilution method; method in brief: as §1
[38] = test system: Staphylococcus epidermidis; experiment: Antimicrobial activity against methicillin-resistant Staphylococcus epidermidis clinical isolate after 18-24 hrs by two-fold serial dilution method

Row | Structure (SMILES) | MIC (Enterococcus faecium [1]) | MIC (Escherichia coli [2]) | MIC (Pseudomonas aeruginosa [3]) | MIC (Pseudomonas aeruginosa [4]) | MIC (Enterococcus faecalis [5]) | MIC (Enterococcus faecalis [6]) | MIC (Klebsiella pneumoniae [7]) | MIC [8] | MIC (Pseudomonas aeruginosa [9]) | MIC (Enterococcus faecium [10]) | MIC (Klebsiella pneumoniae [11]) | MIC [12] | MIC (Streptococcus pneumoniae [13]) | MIC (Klebsiella pneumoniae [14]) | MIC (Staphylococcus aureus [15]) | MIC (Escherichia coli [16]) | MIC (Escherichia coli [17]) | MIC (Klebsiella pneumoniae [18]) | MIC (Enterococcus faecalis [19]) | MIC [20] | other results
1 | COc1cccc(CO/N=C2\CN(c3nc4c(cc3F)c(=O)c(C(=O)O)cn4C3CC3)CC2CN)c1OC.CS(=O)(=O)O (racemic) | 4 µg/mL | 16 µg/mL | 8 µg/mL | 8 µg/mL | 4 µg/mL | 0.25 µg/mL | > 128 µg/mL | 0.06 µg/mL | 8 µg/mL | 4 µg/mL | > 128 µg/mL | 0.25 µg/mL | 0.06 µg/mL | > 128 µg/mL | 4 µg/mL | 32 µg/mL | 0.125 µg/mL | > 128 µg/mL | 1 µg/mL | 4 µg/mL | MIC50 (Staphylococcus aureus [21]): 1 µg/mL; MIC90 (Staphylococcus aureus [21]): 4 µg/mL; MIC [22]: 0.25 µg/mL; MIC (Staphylococcus aureus [23]): 1 µg/mL; MIC (Staphylococcus aureus [24]): 0.03 µg/mL; MIC (Streptococcus pneumoniae [25]): 0.125 µg/mL; MIC (Pseudomonas aeruginosa [26]): 4 µg/mL; MIC (Klebsiella pneumoniae [27]): 2 µg/mL; MIC (Escherichia coli [28]): > 128 µg/mL; MIC (Escherichia coli [29]): 16 µg/mL; MIC (Staphylococcus aureus [30]): 0.015 µg/mL; MIC (Escherichia coli [31]): > 128 µg/mL; MIC [32]: 0.5 µg/mL; MIC (Staphylococcus aureus [33]): 0.06 µg/mL; MIC (Escherichia coli [34]): 2 µg/mL; MIC (Klebsiella pneumoniae [35]): 128 µg/mL; MIC (Pseudomonas aeruginosa [36]): 4 µg/mL; MIC (Pseudomonas aeruginosa [37]): 4 µg/mL
2 | CO/N=C1\CN(c2nc3c(cc2F)c(=O)c(C(=O)O)cn3C2CC2)CC1CN (centres undefined) [GEMIFLOXACIN] | 8 µg/mL (≈ 20.5 µM) | 0.5 µg/mL (≈ 1.28 µM) | 0.03 µg/mL (≈ 0.077 µM) | 1 µg/mL (≈ 2.57 µM) | 8 µg/mL (≈ 20.5 µM) | 1 µg/mL (≈ 2.57 µM) | 16 µg/mL (≈ 41.1 µM) | 1 µg/mL (≈ 2.57 µM) | 0.5 µg/mL (≈ 1.28 µM) | 8 µg/mL (≈ 20.5 µM) | 16 µg/mL (≈ 41.1 µM) | 0.5 µg/mL (≈ 1.28 µM) | 2 µg/mL (≈ 5.14 µM) | 16 µg/mL (≈ 41.1 µM) | 1 µg/mL (≈ 2.57 µM) | 2 µg/mL (≈ 5.14 µM) | 0.03 µg/mL (≈ 0.077 µM) | 32 µg/mL (≈ 82.2 µM) | 2 µg/mL (≈ 5.14 µM) | 16 µg/mL (≈ 41.1 µM) | MIC50 [38]: 0.25 µg/mL (≈ 0.642 µM); MIC90 [38]: 8 µg/mL (≈ 20.5 µM); MIC50 (Staphylococcus aureus [21]): 2 µg/mL (≈ 5.14 µM); MIC90 (Staphylococcus aureus [21]): 8 µg/mL (≈ 20.5 µM); MIC [22]: 16 µg/mL (≈ 41.1 µM); MIC (Staphylococcus aureus [23]): 4 µg/mL (≈ 10.3 µM); MIC (Staphylococcus aureus [24]): 0.25 µg/mL (≈ 0.642 µM); MIC (Streptococcus pneumoniae [25]): 2 µg/mL (≈ 5.14 µM); MIC (Pseudomonas aeruginosa [26]): 0.5 µg/mL (≈ 1.28 µM); MIC (Klebsiella pneumoniae [27]): 8 µg/mL (≈ 20.5 µM); MIC (Escherichia coli [28]): 8 µg/mL (≈ 20.5 µM); MIC (Escherichia coli [29]): 0.5 µg/mL (≈ 1.28 µM); MIC (Staphylococcus aureus [30]): 0.06 µg/mL (≈ 0.154 µM); MIC (Escherichia coli [31]): 16 µg/mL (≈ 41.1 µM); MIC [32]: 2 µg/mL (≈ 5.14 µM); MIC (Staphylococcus aureus [33]): 0.06 µg/mL (≈ 0.154 µM); MIC (Escherichia coli [34]): 8 µg/mL (≈ 20.5 µM); MIC (Klebsiella pneumoniae [35]): 0.5 µg/mL (≈ 1.28 µM); MIC (Pseudomonas aeruginosa [36]): 0.5 µg/mL (≈ 1.28 µM); MIC (Pseudomonas aeruginosa [37]): 2 µg/mL (≈ 5.14 µM)
3 | CS(=O)(=O)O.NCC1CN(c2nc3c(cc2F)c(=O)c(C(=O)O)cn3C2CC2)C/C1=N\OCc1cc2c(cc1Cl)OCO2 (racemic) | 8 µg/mL | 16 µg/mL | 8 µg/mL | 32 µg/mL | 8 µg/mL | 1 µg/mL | > 128 µg/mL | 8 µg/mL | 4 µg/mL | 8 µg/mL | > 128 µg/mL | 2 µg/mL | 2 µg/mL | > 128 µg/mL | 1 µg/mL | > 128 µg/mL | 0.25 µg/mL | 128 µg/mL | 4 µg/mL | 2 µg/mL | MIC [22]: 0.25 µg/mL; MIC (Staphylococcus aureus [23]): 2 µg/mL; MIC (Staphylococcus aureus [24]): 0.03 µg/mL; MIC (Streptococcus pneumoniae [25]): 0.5 µg/mL; MIC (Pseudomonas aeruginosa [26]): 8 µg/mL; MIC (Klebsiella pneumoniae [27]): 8 µg/mL; MIC (Escherichia coli [28]): > 128 µg/mL; MIC (Escherichia coli [29]): 16 µg/mL; MIC (Staphylococcus aureus [30]): 0.015 µg/mL; MIC (Escherichia coli [31]): 128 µg/mL; MIC [32]: 2 µg/mL; MIC (Staphylococcus aureus [33]): 0.06 µg/mL; MIC (Escherichia coli [34]): 8 µg/mL; MIC (Klebsiella pneumoniae [35]): > 128 µg/mL; MIC (Pseudomonas aeruginosa [36]): 8 µg/mL; MIC (Pseudomonas aeruginosa [37]): 16 µg/mL
